In brackets after ≈: the same amount, converted by molar mass.
Columns and labels:
Pseudomonas aeruginosa [1] = assay: Induction of inner membrane permeabilization of Pseudomonas aeruginosa ATCC 27853 after 15 mins by propidium iodide staining-based fluorescence assay; format: functional
Outline: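 Mid-log P. aeruginosa (OD620 ~0.4–0.5, grown in CA-MHB at 37 °C, 130 rpm) was adjusted to OD600 0.05. A 3 mM propidium iodide stock was diluted 10^3-fold in the suspension. Compounds in HEPES were added at final 1–10 μM. Fluorescence (ex 540/em 610 nm) was read at 25 °C after 15 min stabilization. Values were normalized to 150 μM CTAB (100%) and imipenem (0%).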

Escherichia coli [2] = assay: microbe, parasite or virus in culture; conditions: ATCC 25922
Pseudomonas aeruginosa [3] = assay: Antibacterial activity against triABC deficient Pseudomonas aeruginosa PA406 by microdilution method; format: functional
Outline: (§1)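 Strains grown overnight at 37 °C on trypticase soy agar; MIC by broth microdilution from fresh culture in cation-adjusted Mueller–Hinton broth, starting inoculum 10^6 cells, following CLSI recommendations.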

[4] = Cytotoxicity against mouse J774 cells assessed as cell viability at 30 uM after 24 hrs by MTT assay relative to control; format: toxicity, cell-based; conditions: J774 cells, read-out: Activity
Outline: (§2)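 Murine J774 macrophages exposed 24 h to 10 or 30 μM compound, then 1 h with 0.2 mg/mL MTT; reaction stopped with DMSO, OD read at 570 nm as metabolic-activity viability. Number of independent experiments given per value.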

Acinetobacter lwoffii [5] = assay: Antibacterial activity against APH3'-VIA expressing Acinetobacter lwoffii AI.88-483 by microdilution method; format: functional; outline: as §1
Escherichia coli [6] = assay: Antibacterial activity against ANT2''-IA expressing Escherichia coli L8058.1 by microdilution method; format: functional; outline: as §1
Staphylococcus aureus [7] = assay: Antibacterial activity against Staphylococcus aureus ATCC 25923 by microdilution method; format: functional
Outline: (§3)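 Broth microdilution per CLSI in cation-adjusted Mueller–Hinton broth. Strains were grown overnight at 37 °C on trypticase soy agar, and a fresh culture was used. Starting inoculum was 10^6 cells.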

Pseudomonas aeruginosa [8] = assay: Antibacterial activity against AAC6'-2A expressing Pseudomonas aeruginosa F03 by microdilution method; format: functional; outline: as §1
Pseudomonas aeruginosa [9] = assay: Ratio of MIC for Pseudomonas aeruginosa ATCC 27853 after 9 serial passages to MIC for Pseudomonas aeruginosa ATCC 27853 prior to serial passages; format: functional
Acinetobacter lwoffii [10] = assay: Antibacterial activity against Acinetobacter lwoffii ATCC 17925 by microdilution method; format: functional; outline: as §1
[11] = Cytotoxicity against mouse J774 cells assessed as cell viability at 10 uM after 24 hrs by MTT assay relative to control; format: toxicity, cell-based; conditions: J774 cells, read-out: Activity; outline: as §2
Klebsiella pneumoniae = assay: Antibacterial activity against Klebsiella pneumoniae ATCC 700603 by microdilution method; format: functional; outline: as §1
Pseudomonas aeruginosa [12] = assay: Antibacterial activity against Pseudomonas aeruginosa ATCC 27853 by microdilution method; format: functional; outline: as §1
Staphylococcus aureus [13] = assay: Antibacterial activity against NorA expressing Staphylococcus aureus 1 by microdilution method
Pseudomonas aeruginosa [14] = assay: Antibacterial activity against MexXY expressing Pseudomonas aeruginosa PA22 by microdilution method; format: functional; outline: as §1
Staphylococcus aureus [15] = assay: Antibacterial activity against healthcare-acquired methicillin-resistant Staphylococcus aureus ATCC 33592 by microdilution method; format: functional; outline: as §3
Escherichia coli [16] = assay: Antibacterial activity against AAC6'-IB expressing Escherichia coli PAZ505H8101 by microdilution method; format: functional; outline: as §1
Pseudomonas aeruginosa [17] = assay: Induction of inner membrane permeabilization of Pseudomonas aeruginosa ATCC 27853 at 5 uM after 15 mins by propidium iodide staining-based fluorescence assay relative to control; format: functional
Outline: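 P. aeruginosa ATCC 27853 from TSA colony, overnight in MHB-CA at 37 °C with shaking, diluted 100-fold and grown 4 h to mid-log (OD620 ~0.4–0.5). Suspension (OD600 0.05) with PI (3 mM stock diluted 10^3-fold) plus compound in HEPES (1–10 μM final). Fluorescence ex 540/em 610 nm at 25 °C after 15 min; normalized to CTAB 150 μM (100%) and imipenem (0%).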

Pseudomonas aeruginosa [18] = assay: Ratio of MIC for Pseudomonas aeruginosa ATCC 27853 after 4 serial passages to MIC for Pseudomonas aeruginosa ATCC 27853 prior to serial passages; format: functional
Pseudomonas aeruginosa [19] = assay: Induction of inner membrane permeabilization of Pseudomonas aeruginosa ATCC 27853 at 150 uM after 15 mins by propidium iodide staining-based fluorescence assay relative to control; format: functional

Compound | Activity (Pseudomonas aeruginosa [1]) [%] | MIC (Escherichia coli [2]) [µg/mL] | MIC (Pseudomonas aeruginosa [3]) [µg/mL] | viability at 24 h, 30 µM [4] [%] | MIC (Acinetobacter lwoffii [5]) [µg/mL] | MIC (Escherichia coli [6]) [µg/mL] | MIC (Staphylococcus aureus [7]) [µg/mL] | MIC (Pseudomonas aeruginosa [8]) [µg/mL] | Ratio (Pseudomonas aeruginosa [9]) | MIC (Acinetobacter lwoffii [10]) [µg/mL] | viability at 24 h, 10 µM [11] [%] | MIC (Klebsiella pneumoniae) [µg/mL] | MIC (Pseudomonas aeruginosa [12]) [µg/mL] | MIC (Staphylococcus aureus [13]) [µg/mL] | MIC (Pseudomonas aeruginosa [14]) [µg/mL] | MIC (Staphylococcus aureus [15]) [µg/mL] | MIC (Escherichia coli [16]) [µg/mL] | Activity (Pseudomonas aeruginosa [17]) [%] | Ratio (Pseudomonas aeruginosa [18]) | Activity (Pseudomonas aeruginosa [19]) [%]
C[C@@H](O)[C@H]1C(=O)N2C(C(=O)O)=C(SCCNC=N)C[C@H]12 [IMIPENEM ANHYDROUS] | 0 | – | – | – | – | – | – | – | – | – | – | – | – | – | – | – | – | – | – | –
NC[C@H]1O[C@H](O[C@H]2[C@H](O)[C@@H](O)[C@H](N)C[C@@H]2N)[C@H](N)[C@@H](OCCCc2ccc3ccccc3c2)[C@@H]1OCCCc1ccc2ccccc2c1 | – | 16 to 32 (≈ 24.3 to 48.6 µM) | 4 (≈ 6.07 µM) | 66.9 | 32 to 64 (≈ 48.6 to 97.1 µM) | 4 to 8 (≈ 6.07 to 12.1 µM) | 2 to 4 (≈ 3.04 to 6.07 µM) | 8 (≈ 12.1 µM) | 15 | 2 to 4 (≈ 3.04 to 6.07 µM) | 87.7 | 64 (≈ 97.1 µM) | 4 (≈ 6.07 µM) | 0.5 to 1 (≈ 0.759 to 1.52 µM) | 16 (≈ 24.3 µM) | 1 to 2 (≈ 1.52 to 3.04 µM) | 2 (≈ 3.04 µM) | – | – | –
CCCCCCCCCO[C@@H]1[C@@H](N)[C@@H](O[C@H]2[C@H](O)[C@@H](O)[C@H](N)C[C@@H]2N)O[C@H](CN)[C@H]1OCCCCCCCCC | – | 4 to 8 (≈ 6.96 to 13.9 µM) | 8 to 16 (≈ 13.9 to 27.8 µM) | 48.6 | 32 (≈ 55.7 µM) | 4 to 8 (≈ 6.96 to 13.9 µM) | 4 (≈ 6.96 µM) | 8 to 16 (≈ 13.9 to 27.8 µM) | – | 2 to 4 (≈ 3.48 to 6.96 µM) | 82.7 | 16 to 32 (≈ 27.8 to 55.7 µM) | 8 to 16 (≈ 13.9 to 27.8 µM) | 2 (≈ 3.48 µM) | 8 to 16 (≈ 13.9 to 27.8 µM) | 4 (≈ 6.96 µM) | 2 to 4 (≈ 3.48 to 6.96 µM) | 25 | – | –
O=C(O)c1cn(C2CC2)c2cc(N3CCNCC3)c(F)cc2c1=O [CIPROFLOXACIN] | – | – | – | – | – | – | – | – | – | – | – | – | – | – | – | – | – | – | 15 | –
Hexadecyltrimethylammonium bromide | – | – | – | – | – | – | – | – | – | – | – | – | – | – | – | – | – | – | – | 100

Reference: ChEMBL document CHEMBL3860087, “New Broad-Spectrum Antibacterial Amphiphilic Aminoglycosides Active against Resistant Bacteria: From Neamine Derivatives to Smaller Neosamine Analogues” (J Med Chem, 2016)
